BB579 growth dn: reduces growth of yeast BB579 in restrictive medium; 140,000 tested, 0.51% active; inhibition, % at 10 µM; S. cerevisiae BB579 growth, OD615, 48 h;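 active = inhibition above a set limit, 3 SD over the mean compound inhibition, cut at about 44% in these data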
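System: Saccharomyces cerevisiae DeaD strain BB579, replicative lifespan model yeast | Buffer or medium: Restrictive glucose-based CSMM-D medium | Times: 4 h preincubation and 48 h exposure at 30 °C | Detection: OD615 turbidity measurement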
RAM network inh: blocks the yeast RAM network | S. cerevisiae dse1pr::URA3 reporter, 5-FOA growth OD615, 2 d; analog-sensitive cbk1-as2 kinase mutant strain | inhibition, % at 50 µM | 190,000 tested, 1.8% active | AID 868;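 active = inhibition above a set limit, 3 SD over mean compound inhibition, cut at about 8.4% in these data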;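 note: inhibition rescues growth on 5-FOA so higher OD means more RAM inhibition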
Yeast life ext: yeast lifespan extension. AID 775. 130,000 tested, 0.68% active. inhibition of the nicotinamide effect, % at 10 µM. S. cerevisiae growth with nicotinamide, OD615; deaD strain in restrictive glucose medium;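 active = inhibition above a set limit, placed 3 SD over the median of all compounds, cut at about 26% in these data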
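Buffer or medium: CSMM-D glucose medium, restrictive; test system: modified budding yeast, DeaD strain; compound: single dose 10 µM compound, 0.25% DMSO; schedule: culture preincubation 4 h, compound exposure 48 h, both 30 °C; detection: optical density (absorbance) at 615 nm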
sdo1 growth: sdo1-depleted yeast growth rescue | S. cerevisiae sdo1-depleted JHY4D growth rescue, OD600 30 h; hits give high values; pdr5 snq2 efflux-pump mutant strain | z-score at 10 µM | 140,000 tested, 0.21% active | AID 817;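 active = z-score above 3 at both the 24 hr and the 30 hr optical density reads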
Hits are given with their value. The list is not random: actives were taken first. Their share in the collection is about 2.7%.

`O=C(O)c1ccccc1SCC(=O)N1c2ccccc2Sc2ccccc21` gave BB579 growth dn inactive, RAM network inh 11, Yeast life ext inactive and sdo1 growth inactive.
Cc1ncc([N+](=O)[O-])n1CCOC(=O)NC(NCc1ccccc1)C(Cl)(Cl)Cl (stereo not given) was read as BB579 growth dn inactive, RAM network inh inactive, Yeast life ext inactive and sdo1 growth inactive.
For CCOC(=O)C1CCN(c2c(NCc3ccc(C(=O)N(C)Cc4ccccc4)cc3)c(=O)c2=O)CC1 the results were RAM network inh inactive.
CCOC(=O)c1cc(NC(=O)c2ccc(OC)cc2)c(=O)oc1-c1ccccc1 was read as BB579 growth dn inactive, RAM network inh 11, Yeast life ext inactive and sdo1 growth inactive.
For N#CCC(=O)Nc1ccc(C(=O)OCC(=O)Nc2ccccc2Sc2ccccc2)cc1 the results were RAM network inh 8.4.
CC/C(=N\NC(=O)C(N)=O)c1ccccc1O was read as BB579 growth dn inactive, RAM network inh inactive, Yeast life ext inactive and sdo1 growth inactive.
c1ccc(-c2nnc(SCc3nnc(-c4cccs4)o3)o2)cc1 was read as BB579 growth dn inactive, RAM network inh inactive, Yeast life ext inactive and sdo1 growth inactive.
Screening CC(CCc1ccccc1)NC(=O)CN1CCSc2ccccc21 (stereo not given) returned RAM network inh inactive.
For COc1ccc(CN=C(Nc2ccccc2)SC2CC(=O)N(C)C2=O)cc1 (stereo not given) the results were BB579 growth dn inactive, RAM network inh inactive, Yeast life ext inactive and sdo1 growth inactive.
`CC(C)Cc1nnc(NS(=O)(=O)c2ccc(Cl)cc2)s1` gave BB579 growth dn inactive, RAM network inh inactive, Yeast life ext 26.3 and sdo1 growth inactive.
Cc1ccc(OCCN2CCN(CC(O)Cn3c4ccccc4c4ccccc43)CC2)cc1 (stereo not given) was read as BB579 growth dn inactive, RAM network inh inactive, Yeast life ext inactive and sdo1 growth inactive.
For COc1ccc(-c2nncnn2)cc1 the results were BB579 growth dn 79.2, RAM network inh inactive and sdo1 growth inactive.
For Cc1cccc(OCc2nnc(SCC(=O)OC3CCCCC3)o2)c1 the results were BB579 growth dn inactive, RAM network inh 10.2, Yeast life ext inactive and sdo1 growth inactive.
`On1nnc2ccc3ccccc3c21` gave BB579 growth dn inactive, RAM network inh inactive, Yeast life ext inactive and sdo1 growth inactive.
Screening COc1ccc(OCC(=O)Nc2nonc2NC(=O)COc2ccc(OC)cc2)cc1 returned RAM network inh inactive.
Screening O=C(CSc1cccc[n+]1[O-])c1cc2ccccc2o1 returned BB579 growth dn 99.2, RAM network inh inactive, Yeast life ext inactive and sdo1 growth inactive.
Screening CCOc1cc(/C=C2/C(=O)ON=C2C)ccc1OCc1ccc(F)cc1 returned BB579 growth dn inactive, RAM network inh 9.9, Yeast life ext inactive and sdo1 growth inactive.
Screening N#CCSc1nc2ccccc2c(=O)n1C1CCCCC1 returned RAM network inh inactive.
Screening CCC(=O)N(Cc1ccco1)c1nc(-c2ccccc2)cs1 returned BB579 growth dn inactive, RAM network inh inactive, Yeast life ext inactive and sdo1 growth inactive.
For COc1ccccc1NC(=O)N(Cc1ccc2c(c1)OCO2)Cc1nc2ccccc2c(=O)[nH]1 the results were BB579 growth dn inactive, RAM network inh inactive, Yeast life ext inactive and sdo1 growth inactive.
CC(NCc1ccc(N(C)C)cc1)C1CC2CCC1C2 (stereo not given) was read as BB579 growth dn inactive, RAM network inh inactive, Yeast life ext 47.2 and sdo1 growth inactive.
`Cc1ccc(OCc2nnc(SCc3ccc(C#N)cc3)n2-c2ccc(C)cc2)cc1` gave BB579 growth dn inactive, RAM network inh 8.5, Yeast life ext inactive and sdo1 growth inactive.
Screening COc1ccc(CCNC(=O)COc2ccc(S(=O)(=O)NC3CCCCC3)cc2Cl)cc1 returned BB579 growth dn inactive, RAM network inh 10, Yeast life ext inactive and sdo1 growth inactive.
Screening Cc1nc2ccccn2c1C(=O)NNS(=O)(=O)c1ccc(C(C)(C)C)cc1 returned BB579 growth dn inactive, RAM network inh inactive, Yeast life ext inactive and sdo1 growth inactive.
CCC(C(=O)OCC(=O)Nc1ccc(SC(F)F)cc1)c1ccccc1 (stereo not given) was read as BB579 growth dn inactive, RAM network inh 8.4, Yeast life ext inactive and sdo1 growth inactive.
Cc1cc(CC(C)C)n(-c2nc3ccccc3c(=O)n2OCc2ccccc2)n1 was read as BB579 growth dn inactive, RAM network inh 9.8, Yeast life ext inactive and sdo1 growth inactive.
For CC(NC(=O)c1ccccc1)c1ccc(F)cc1 (stereo not given) the results were BB579 growth dn inactive, RAM network inh inactive, Yeast life ext inactive and sdo1 growth inactive.
OCc1ccnc2c(O)cccc12 was read as BB579 growth dn 54.3, RAM network inh inactive, Yeast life ext inactive and sdo1 growth inactive.
Screening COC(=O)c1ccc(-n2nnnc2SCc2ccccc2OC)cc1 returned BB579 growth dn inactive, RAM network inh 9.6, Yeast life ext inactive and sdo1 growth inactive.
Screening O=C1c2ccccc2C(=O)N1OCc1cccc(Cl)c1 returned BB579 growth dn inactive, RAM network inh inactive, Yeast life ext inactive and sdo1 growth inactive.
Screening CC(c1cccs1)N(Cc1ccco1)C(=O)Nc1ccc(Cl)c(Cl)c1 (stereo not given) returned BB579 growth dn inactive, RAM network inh 11, Yeast life ext inactive and sdo1 growth inactive.
Screening O=C(NC1CCCCC1)Sc1ccc(Cl)cc1 returned BB579 growth dn 52.1, RAM network inh inactive, Yeast life ext inactive and sdo1 growth inactive.
For O=C(CN(Cc1cccs1)C(=O)CNS(=O)(=O)c1ccc(Cl)cc1)NCC1CCCO1 (stereo not given) the results were RAM network inh inactive.
`CCCCNc1c2c3c(cccc3n(C)c1=O)C(=O)c1ccccc1-2` gave BB579 growth dn inactive, RAM network inh 9.2, Yeast life ext inactive and sdo1 growth inactive.
CSc1nnc(Cc2sc(-c3ccccc3)nc2-c2ccccc2)o1 was read as BB579 growth dn inactive, RAM network inh inactive, Yeast life ext inactive and sdo1 growth inactive.
O=C(Nc1ccc(Cl)cc1)ON=C1CCCC1 was read as BB579 growth dn 99, RAM network inh inactive, Yeast life ext inactive and sdo1 growth inactive.
Screening COc1cccc(/C=C/C(=O)OCC(=O)Nc2ccc(S(=O)(=O)N3CCCC3)cc2)c1 returned BB579 growth dn inactive, RAM network inh 9.8, Yeast life ext inactive and sdo1 growth inactive.
O=C(c1cc2cc([N+](=O)[O-])ccc2s1)N1CCCCC1 was read as RAM network inh inactive.
`Cc1ccccc1-n1nnnc1SCC(C)C` gave RAM network inh inactive.
Screening O=S(=O)(c1ccc(F)cc1)N1CCN(Cc2ccccn2)CC1 returned RAM network inh inactive.
